Compound activity: PubChem BioAssay, The Scripps Research Institute Molecular Screening Center
Rows were chosen to be rich in hits. Some 1.8% of all compounds tested hit in one or more screens of this group.
TLR9-MyD88 inh = TLR9-MyD88 interaction inhibition | Q9NR96+Q99836 | inhibition, % at 4.98 µM | AID 504734 | 0.21% of 340,000 active | CHO BLA complementation TLR9-MyD88, CCF4 FRET ratio;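 active = inhibition above the mean over all tested compounds plus 3 SD, cut at about 21% in these data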
MC4R ag barr = human MC4R agonism via beta-arrestin. 0.98% of 360,000 active. activation, % at 8.9 µM. P32245. U2OS MC4R beta-arrestin complementation, luminescence; percent of melanotan II response, DMSO zero;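 active = activation above a per-plate cutoff, the mean activation of sample wells on that plate plus 3 SD, cut at about 8% in these data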
NOD2 RIPK2 PPI = NOD2-RIPK2 protein interaction inhibition; inhibition, % at 4.98 µM; 0.38% of 360,000 active; O43353; CHO BLA complementation NOD2-RIPK2, CCF4 ratio; in the data active = inhibition above about 21%
TLR4 MyD88 comp = blocks binding of human TLR4 to MyD88 | AID 861 | inhibition, % at 8.4 µM | 0.18% of 200,000 active | HeLa CL3-4 TLR4/MyD88 BLA complementation, FRET ratio; in the data active = inhibition above about 25%
MC4R antag cAMP = blocks human MC4R cAMP signaling. P32245. MC4R-expressing cells, MTII-stimulated cAMP, LANCE TR-FRET. inhibition, % at 6.5 µM. 0.48% of 360,000 active. AID 540295;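 active = inhibition above its plate's cutoff, the mean of tested wells on that plate plus 3 SD, cut at about 29% in these data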
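System – human MC4R-expressing U2OS cells · Also added – Melanotan II · Dosing – one concentration, 6.5 µM nominal · Timing – 30-min compound, 1-h challenge, 1-h detection, room temperature · Measured by – Eu-cAMP/anti-cAMP TR-FRET, emission 671 nm · Replicates – singlicate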
TLR9-MyD88 conf = confirmation of human TLR9-MyD88 binding inhibitors; shares compounds with TLR9-MyD88 inh; CHO TLR9/MyD88 BLA complementation, CCF4 FRET ratio; inhibition, % at 4.98 µM; 51% of 680 active; AID 540250;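 active = mean inhibition across three repeats above about 21% taken from the earlier screen, limit read from the data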;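 also: blue over green emission ratio reports constitutive TLR9 MyD88 association via BLA complementation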
BLA counter = beta-lactamase reporter inhibition, counter-screen artifact; inhibition, % at 4.98 µM; AID 540251; shares compounds with TLR9-MyD88 inh; CHO-BLA cells, CCF4 FRET ratio, BLA reporter; 7% of 680 active;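 active = mean inhibition above a 50% cutoff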;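 also: counterscreen of TLR9-MyD88 hits on CMV-driven BLA in CHO-K1 cells; higher means less blue over green ratio so more BLA blockade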
TLR9 CHO cytotox = CHO cell toxicity counter-screen for TLR9-MyD88 inhibitors | shares compounds with TLR9-MyD88 inh | TLR9-MyD88 CHO cells cytotoxicity, luminescence | inhibition, % at 4.98 µM | 39% of 680 active; in the data active = inhibition above about 11%
Of the large screens only hits and unclear results are named; the others gave an inactive call (follow-up assays come after a bar, where shown).

O=C(c1ccccc1Cl)N1CCSCC1	none (no result: TLR4 MyD88 comp)
CCOc1ccc(NC(=O)c2cc(S(=O)(=O)N3CCOCC3)cn2C)cc1	none (no result: TLR4 MyD88 comp)
COc1ccc(Nc2ccnc3ccccc23)cc1	none
Cc1cccc2cc3c(N)c(C(=O)N4CCc5ccccc54)sc3nc12	TLR9-MyD88 inh 22 | TLR9-MyD88 conf inactive | BLA counter inactive | TLR9 CHO cytotox 18
O=C(CCC(=O)c1ccc(F)cc1)NCC1(N2CCCCC2)CCCCC1	none (no result: TLR4 MyD88 comp)
O=[N+]([O-])c1ccc(Sc2cc[n+]([O-])c3ccccc23)c([N+](=O)[O-])c1	TLR9-MyD88 inh 32 (no result: TLR4 MyD88 comp) | TLR9-MyD88 conf 24 | BLA counter inactive | TLR9 CHO cytotox 30
Cc1ccc(-c2cc(NC=O)c3ncc(-c4cccc(C(=O)N(C)C)c4)n3c2)cc1	none (no result: TLR9-MyD88 inh, TLR4 MyD88 comp)
CCC(=O)N1CCN(c2cc(N3CCN(C)CC3)c(F)cc2[N+](=O)[O-])CC1	none
COc1ccc(-c2cc(C(=O)NCc3ccco3)c3ccccc3n2)c(OC)c1	TLR9-MyD88 inh 33 (no result: TLR4 MyD88 comp) | TLR9-MyD88 conf inactive | BLA counter inactive | TLR9 CHO cytotox inactive
O=CN1CCN(C(=O)c2ccccc2Cl)CC1	TLR9-MyD88 inh 44 | TLR9-MyD88 conf inactive | BLA counter inactive | TLR9 CHO cytotox inactive
O=C(OCn1ncc(Br)c(Br)c1=O)c1ccccc1Cl	TLR9-MyD88 inh 32, NOD2 RIPK2 PPI 82 | TLR9-MyD88 conf 36 | BLA counter inactive | TLR9 CHO cytotox 100
C[C@H](NC(=O)c1ncn2c1C(=O)N[C@@H](C)C2)c1ccccc1	none (no result: TLR4 MyD88 comp)
O=C(NNC(=O)c1cc(S(=O)(=O)N2CCOCC2)c(Cl)cc1Cl)c1ccccc1F	none (no result: TLR4 MyD88 comp)
C/C(=N/NS(=O)(=O)c1ccc(C)cc1)c1ccc(NC(=O)C(F)(F)F)cc1	TLR9-MyD88 inh 22 | TLR9-MyD88 conf inactive | BLA counter inactive | TLR9 CHO cytotox inactive
O=c1[nH]ncc(NCCc2ccccc2)c1Cl	TLR9-MyD88 inh 24 | TLR9-MyD88 conf inactive | BLA counter inactive | TLR9 CHO cytotox inactive
Cc1[nH]n(-c2ccccc2)c(=O)c1C=NCC1CCCO1 (centres undefined)	TLR9-MyD88 inh 26 | TLR9-MyD88 conf inactive | BLA counter inactive | TLR9 CHO cytotox inactive
Cc1noc(C(=O)NCc2ccccc2)c1Cl	none
Cc1noc(C)c1S(=O)(=O)N(C)C[C@H]1OCc2cnnn2CCCC(=O)N([C@@H](C)CO)C[C@H]1C	none (no result: TLR4 MyD88 comp)
COc1cccc(OCC(=O)Nc2ccccc2-c2ccccc2)c1	none (no result: TLR9-MyD88 inh)
Cc1ccc(Cl)c(NC(=O)COC(=O)c2ccccc2C(=O)c2ccc(Cl)c([N+](=O)[O-])c2)c1Cl	TLR9-MyD88 inh 27 | TLR9-MyD88 conf 29 | BLA counter inactive | TLR9 CHO cytotox 15
Cc1ccc(S(=O)(=O)N(C)c2cc(S(=O)(=O)Nc3ccncc3)c(C)cc2C)cc1	TLR9-MyD88 inh 29 | TLR9-MyD88 conf inactive | BLA counter inactive | TLR9 CHO cytotox inactive
COc1ccccc1NS(=O)(=O)NC(=O)c1c(C)[nH]c2ccccc12	TLR9-MyD88 inh 21 (no result: TLR4 MyD88 comp) | TLR9-MyD88 conf inactive | BLA counter inactive | TLR9 CHO cytotox inactive
Cc1c(CN2CCC(CO)(CCOc3ccccc3)CC2)c(=O)n(-c2ccccc2)n1C	TLR9-MyD88 inh 34 | TLR9-MyD88 conf inactive | BLA counter inactive | TLR9 CHO cytotox inactive
Cc1ccc(S(=O)(=O)/N=C2/NC(=O)/C(=C/c3cc([N+](=O)[O-])ccc3O)S2)cc1	TLR9-MyD88 inh 27 (no result: TLR4 MyD88 comp) | TLR9-MyD88 conf inactive | BLA counter inactive | TLR9 CHO cytotox inactive
COc1ccc2cc(C(=O)NCc3ccco3)c(=Nc3ccc(C(=O)O)cc3)oc2c1	none
Cc1ccc(CNC(=O)CCc2c(C)nn(-c3ccc(N4CCOCC4)nn3)c2C)cc1	none (no result: TLR4 MyD88 comp)
